Legend:
Rattus norvegicus [1] = organism: Rattus norvegicus; experiment: Effect in the anti ovulatory assay (AOA) in rats expressed as no. of rats ovulating/No of rats treated at 1.0 mg; 3/11; format: functional
Rattus norvegicus [2] = organism: Rattus norvegicus; experiment: Effect in the anti ovulatory assay (AOA) in rats expressed as no. of rats ovulating/No of rats treated at 0.5 mg; 4/4; format: functional
Rattus norvegicus [3] = organism: Rattus norvegicus; experiment: Effect in the anti ovulatory assay (AOA) in rats expressed as no. of rats ovulating/No of rats treated at 25 mg; 2/8; format: functional
Rattus norvegicus [4] = organism: Rattus norvegicus; experiment: Effect in the anti ovulatory assay (AOA) in rats expressed as no. of rats ovulating/No of rats treated at 100 mg; 0/4; format: functional
Rattus norvegicus [5] = organism: Rattus norvegicus; experiment: Effect in the anti ovulatory assay (AOA) in rats expressed as no. of rats ovulating/No of rats treated at 0.5 mg; 8/8; format: functional
Rattus norvegicus [6] = organism: Rattus norvegicus; experiment: Effect in the anti ovulatory assay (AOA) in rats expressed as no. of rats ovulating/No of rats treated at 1.0 mg; 4/8; format: functional
Rattus norvegicus [7] = organism: Rattus norvegicus; experiment: Duration of action measured using castrated male rat assay to inhibit luteinizing hormone release.; fully active at 48 hr but not at 72 hr; format: functional
Rattus norvegicus [8] = organism: Rattus norvegicus; experiment: Effect in the anti ovulatory assay (AOA) in rats expressed as no. of rats ovulating/No of rats treated at 1.0 mg; 6/6; format: functional
Rattus norvegicus [9] = organism: Rattus norvegicus; experiment: Effect in the anti ovulatory assay (AOA) in rats expressed as no. of rats ovulating/No of rats treated at 2.5 mg; 0/9; format: functional
[10] = molecular target: T1, Gonadotropin-releasing hormone receptor (Rattus norvegicus) (UniProt P30969); experiment: Duration of action measured using castrated male rat assay to inhibit luteinizing hormone release.; fully active at 72 hr; format: functional
T1 sequence (whole entry): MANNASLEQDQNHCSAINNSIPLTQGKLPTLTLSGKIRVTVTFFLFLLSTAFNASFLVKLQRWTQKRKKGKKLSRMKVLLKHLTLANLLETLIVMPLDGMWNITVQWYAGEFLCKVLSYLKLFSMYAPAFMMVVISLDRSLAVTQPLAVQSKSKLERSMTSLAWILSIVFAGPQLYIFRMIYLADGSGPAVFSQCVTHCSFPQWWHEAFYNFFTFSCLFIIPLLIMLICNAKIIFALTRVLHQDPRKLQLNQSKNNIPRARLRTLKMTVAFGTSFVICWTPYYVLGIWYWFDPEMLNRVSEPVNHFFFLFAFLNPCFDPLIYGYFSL

Rattus norvegicus [11] = organism: Rattus norvegicus; experiment: Effect in the anti ovulatory assay (AOA) in rats expressed as no. of rats ovulating/No of rats treated at 0.5 mg; 6/7; format: functional
Rattus norvegicus [12] = organism: Rattus norvegicus; experiment: Effect in the anti ovulatory assay (AOA) in rats expressed as no. of rats ovulating/No of rats treated at 1.0 mg; 5/13; format: functional
Rattus norvegicus [13] = organism: Rattus norvegicus; experiment: Effect in the anti ovulatory assay (AOA) in rats expressed as no. of rats ovulating/No of rats treated at 2.5 mg; 0/7; format: functional
Rattus norvegicus [14] = organism: Rattus norvegicus; experiment: Effect in the anti ovulatory assay (AOA) in rats expressed as no. of rats ovulating/No of rats treated at 1.0 mg; 5/5; format: functional
Rattus norvegicus [15] = organism: Rattus norvegicus; experiment: Effect in the anti ovulatory assay (AOA) in rats expressed as no. of rats ovulating/No of rats treated at 2.5 mg; 4/8; format: functional
Rattus norvegicus [16] = organism: Rattus norvegicus; experiment: Effect in the anti ovulatory assay (AOA) in rats expressed as no. of rats ovulating/No of rats treated at 1.0 mg; 3/9; format: functional
[17] = molecular target: T1, Gonadotropin-releasing hormone receptor (Rattus norvegicus); experiment: Effect in the anti ovulatory assay (AOA) in rats expressed as no. of rats ovulating/No of rats treated at 2.5 mg; 0/8; format: functional
[18] = molecular target: T1, Gonadotropin-releasing hormone receptor (Rattus norvegicus); experiment: In vitro potency to inhibit GnRH-mediated LH secretion by cultured pituitary cells relative to [Ac-delta-Pro1,DFpa2,DTrp36]GnRH.; format: functional, cell-based; details: Pituitary gland cell
Summary of the method: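 Dispersed rat pituitary cells in culture; antagonist inhibition of GnRH-stimulated LH secretion. Potency expressed relative to standard antagonist [Ac-Δ3Pro1,D4FPhe2,DTrp3,6]GnRH taken as 1.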

Rattus norvegicus [19] = organism: Rattus norvegicus; experiment: Effect in the anti ovulatory assay (AOA) in rats expressed as no. of rats ovulating/No of rats treated at 50 mg; 4/4; format: functional

## CC(=O)N[C@H](Cc1cnc2ccccc2c1)C(=O)N[C@H](Cc1ccc(Cl)cc1)C(=O)N[C@H](Cc1cccnc1)C(=O)N[C@@H](CO)C(=O)N[C@@H](Cc1ccc(Nc2n[nH]c(N)n2)cc1)C(=O)N[C@H](Cc1ccc(Nc2n[nH]c(N)n2)cc1)C(=O)N[C@@H](CC(C)C)C(=O)N[C@@H](CCCCNC(C)C)C(=O)N1CCC[C@H]1C(=O)N[C@H](C)N
Rattus norvegicus [1]
  No. of rats ovulated: 3
Rattus norvegicus [2]
  No. of rats ovulated: 4

## CC[C@H](C)[C@H](NC(=O)[C@H](CC(C)C)NC(=O)[C@@H](Cc1ccc(Nc2n[nH]c(N)n2)cc1)NC(=O)[C@H](Cc1ccc(Nc2n[nH]c(N)n2)cc1)N(C)C(=O)[C@H](CO)NC(=O)[C@@H](Cc1cccnc1)NC(=O)[C@@H](Cc1ccc(Cl)cc1)NC(=O)[C@@H](Cc1ccc2ccccc2c1)NC(C)=O)C(=O)N1CCC[C@H]1C(=O)N[C@H](C)N
Rattus norvegicus [3]
  No. of rats ovulated: 2
Rattus norvegicus [4]
  No. of rats ovulated: 0

## CC(=O)N[C@H](Cc1ccc2ccccc2c1)C(=O)N[C@H](Cc1ccc(Cl)cc1)C(=O)N[C@H](Cc1cccnc1)C(=O)N[C@@H](CO)C(=O)N[C@@H](Cc1ccc(NC(=O)c2cnccn2)cc1)C(=O)N[C@H](Cc1ccc(NC(=O)c2cnccn2)cc1)C(=O)N[C@@H](CC(C)C)C(=O)N[C@@H](CCCCNC(C)C)C(=O)N1CCC[C@H]1C(=O)N[C@H](C)N
Rattus norvegicus [5]
  No. of rats ovulated: 8
Rattus norvegicus [6]
  No. of rats ovulated: 4

## CC(=O)N[C@H](Cc1ccc2ccccc2c1)C(=O)N[C@H](Cc1ccc(Cl)cc1)C(=O)N[C@H](Cc1cccnc1)C(=O)N[C@@H](CO)C(=O)N[C@@H](Cc1ccc(Nc2n[nH]c(N)n2)cc1)C(=O)N[C@H](Cc1ccc(Nc2n[nH]c(N)n2)cc1)C(=O)N[C@@H](Cc1ccccc1)C(=O)N[C@@H](CCCCNC(C)C)C(=O)N1CCC[C@H]1C(=O)N[C@H](C)N
Rattus norvegicus [7]
  Duration of action: Intermediate
Rattus norvegicus [8]
  No. of rats ovulated: 6
Rattus norvegicus [9]
  No. of rats ovulated: 0

## CC(=O)Nc1ccc(C[C@H](NC(=O)[C@H](CO)NC(=O)[C@@H](Cc2cccnc2)NC(=O)[C@@H](Cc2ccc(Cl)cc2)NC(=O)[C@@H](Cc2ccc3ccccc3c2)NC(C)=O)C(=O)N[C@H](Cc2ccc(NC(C)=O)cc2)C(=O)N[C@@H](CC(C)C)C(=O)N[C@@H](CCCCNC(C)C)C(=O)N2CCC[C@H]2C(=O)N[C@H](C)N)cc1
[10]
  Duration of action: 72 h
Rattus norvegicus [11]
  No. of rats ovulated: 6
Rattus norvegicus [12]
  No. of rats ovulated: 5
Rattus norvegicus [13]
  No. of rats ovulated: 0

## CC(=O)N[C@H](Cc1ccc2ccccc2c1)C(=O)N[C@H](Cc1ccc(Cl)cc1)C(=O)N[C@H](Cc1cccnc1)C(=O)N[C@@H](CO)C(=O)N[C@@H](Cc1ccc(NC(=O)CCl)cc1)C(=O)N[C@H](Cc1ccc(NC(=O)CCl)cc1)C(=O)N[C@@H](CC(C)C)C(=O)N[C@@H](CCCCNC(C)C)C(=O)N1CCC[C@H]1C(=O)N[C@H](C)N
Rattus norvegicus [14]
  No. of rats ovulated: 5
Rattus norvegicus [15]
  No. of rats ovulated: 4

## CC(=O)N[C@H](Cc1ccc2ccccc2c1)C(=O)N[C@H](Cc1ccc(Cl)cc1)C(=O)N[C@H](Cc1cccnc1)C(=O)N[C@@H](CO)C(=O)N[C@@H](Cc1ccc(NC=O)cc1)C(=O)N[C@H](Cc1ccc(NC=O)cc1)C(=O)N[C@@H](CC(C)C)C(=O)N[C@@H](CCCCNC(C)C)C(=O)N1CCC[C@H]1C(=O)N[C@H](C)N
[10]
  Duration of action: 72 h
Rattus norvegicus [16]
  No. of rats ovulated: 3
[17]
  No. of rats ovulated: 0

## CC(=O)N[C@H](Cc1ccc2ccccc2c1)C(=O)N[C@H](Cc1ccc(Cl)cc1)C(=O)N[C@H](Cc1cccnc1)C(=O)N[C@@H](CO)C(=O)N[C@@H](Cc1ccc(NC(=O)Nc2ccccc2Cl)cc1)C(=O)N[C@H](Cc1ccc(NC(=O)Nc2ccccc2Cl)cc1)C(=O)N[C@@H](CC(C)C)C(=O)N[C@@H](CCCCNC(C)C)C(=O)N1CCC[C@H]1C(=O)N[C@H](C)N
[18]
  Relative potency: 0.1
Rattus norvegicus [19]
  No. of rats ovulated: 4

Source: ChEMBL document CHEMBL1128434, “Gonadotropin-releasing hormone antagonists: novel members of the azaline B family” (1995)
